# Laboratory results reported in PubChem BioAssay.
# Calls of active or inactive are those of the source.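 The calls were made as follows, unless noted: active = NADPH fluorescence slope more negative than the mean of all samples by about 3 SD, 99.7% confidence; inactive = the rest.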
# Columns and labels:
# [1] = inhibitors of TNFa-induced NFkB p65 translocation, primary screen, imaging, HUVEC, MLSMR starter and 10KST1 sets (AID 438;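 active = inhibition above 20% together with a positive visual image hit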;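 also: compound added about 3h40 before a 20 min TNFalpha stimulation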;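 as to inhibition: signal is the nuclear over cytoplasmic p65 intensity ratio per well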); details: HUVEC TNFa-induced p65 nuclear translocation; cell count: measured here: nuclei count (cytotoxicity indicator), at 2.08 µM; inhibition: at 2 µM, stronger effect = higher value, 0% TNFa-plus-vehicle, 100% no-TNFa wells
# [2] = reduction of polyQ htt aggregates in cells – imaging, exon1htt(103Q)mCFP cells, high-content imaging, primary screen (AID 483;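 active = visual image review flags a hit and inhibition of aggregation exceeds 20%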;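 also: compound exposure lasted 3 days before fixation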;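 as to nuclei count: percent of the per-plate median nuclei count of sample wells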); details: exon1htt(103Q)mCFP cell line, aggregate imaging, at 2 µM; inhibition of aggregation: stronger effect = higher value; nuclei count: measured here: cell count, toxicity
# [3] = endothelial E-selectin expression blockers – imaging, HUVEC, immunofluorescence, MLSMR starter and 10KST1 sets, primary screen (AID 487;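 active = visually confirmed hit in the image check and inhibition above 20%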;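 as to inhibition: signal is fraction of cell area covered by stained E-selectin grains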;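 as to nuclei count: 100% = median nuclei count of all wells on the same plate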); details: HUVEC TNFalpha-induced E-selectin immunofluorescence imaging, at 2 µM; inhibition: stronger effect = higher value; nuclei count: measured here: cell number, toxicity
# [4] = target: Voltage-gated potassium channel subunit beta-2 (Rattus norvegicus) (UniProt P62483); assay: inhibitors of rat Kvbeta2 reductase activity – biochemical, NADPH fluorescence, primary screen (AID 622;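 active = fluorescence slope higher than the sample average by over 3 SD, cut at about -0.22 in these data, passing the limit was not always enough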;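 also: slope of raw intensity against log time taken from 70 to 1610 s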); details: recombinant KvBeta, 4-cyanobenzaldehyde reduction, at 10 µM, stronger effect = higher value
# [5] = target: Voltage-gated potassium channel subunit beta-2 (Rattus norvegicus) (UniProt P62483); assay: enhancers of rat Kvbeta2 NADPH turnover – biochemical, NADPH fluorescence, primary screen (AID 623); details: Recombinant KvBeta, NADPH fluorescence decrease slope, 10 min; at 10 µM; stronger effect = lower value;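 also: fluorescence intensity change per second fitted from 20 to 320 s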
# [6] = target: Muscarinic acetylcholine receptor M4 (Homo sapiens) (UniProt P08173); assay: M4-linked GIRK flux change, two-sided – cell-based, HEK293 M4/GIRK, thallium flux, BTC-AM, M4 allosteric agonist project, primary screen (AID 625;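 active = fluorescence slope after compound addition differing from the mean of all tested samples at 99.7% confidence, mostly higher but some lower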;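 also: thallium influx through GIRK channels coupled to M4 in HEK293 cells with BTC-AM dye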); details: at 10 µM, actives lie on both sides
# Summary of the method: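 Material: HEK293 cells with M4 receptor and GIRK channels; Times: cells overnight at 37 °C, BTC-AM loading 1 h, reads 2 min total; Technique: kinetic BTC-AM fluorescence sampled at 1 Hz, 10 s pre-addition baseline; Read-out basis: slope over 15–24 s of trace normalized to starting intensity; Controls: carbachol positive, DMSO negative.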
# [7] = blockers of RIG-like receptor reporter activation – cell-based, Sendai virus stimulus, luciferase, 10K MLSCN set, TLR/RLR signaling modifier project, primary screen (AID 602276;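 active = inhibition at or above 50% at 10 µM; inactive = inhibition below 50%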;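 also: firefly luciferase from ISG56 promoter only with Renilla not read in this screen; 0% = Sendai virus plus DMSO and 100% = medium plus DMSO without virus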); details: HEK293 RL24 IRF3 luciferase reporter, at 10 µM, stronger effect = higher value
# [8] = TLR3 IRF3 reporter activation blockers – cell-based, poly I:C stimulus, luciferase, 10K MLSCN set, primary screen (AID 602277;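 active = inhibition of the reporter signal at or above 50%; inactive = inhibition below 50%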); details: HEK293-TLR3 RL24 IRF3 luciferase reporter, at 10 µM, stronger effect = higher value
# Sequence of Muscarinic acetylcholine receptor M4 (Homo sapiens) (P08173 whole entry, looked up): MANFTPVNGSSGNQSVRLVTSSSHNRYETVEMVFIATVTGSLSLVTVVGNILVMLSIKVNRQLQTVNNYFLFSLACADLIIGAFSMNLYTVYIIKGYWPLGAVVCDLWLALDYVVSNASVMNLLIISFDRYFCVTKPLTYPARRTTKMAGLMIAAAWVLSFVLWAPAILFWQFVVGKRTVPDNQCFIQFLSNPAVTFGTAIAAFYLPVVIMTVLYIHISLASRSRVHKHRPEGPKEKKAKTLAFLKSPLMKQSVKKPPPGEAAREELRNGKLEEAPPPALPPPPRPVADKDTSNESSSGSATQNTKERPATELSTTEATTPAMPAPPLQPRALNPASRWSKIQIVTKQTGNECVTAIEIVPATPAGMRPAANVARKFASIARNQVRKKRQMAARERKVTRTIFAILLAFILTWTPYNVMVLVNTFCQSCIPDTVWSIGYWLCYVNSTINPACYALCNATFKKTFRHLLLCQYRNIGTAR
# Sequence of Voltage-gated potassium channel subunit beta-2 (Rattus norvegicus) (P62483 whole entry, looked up): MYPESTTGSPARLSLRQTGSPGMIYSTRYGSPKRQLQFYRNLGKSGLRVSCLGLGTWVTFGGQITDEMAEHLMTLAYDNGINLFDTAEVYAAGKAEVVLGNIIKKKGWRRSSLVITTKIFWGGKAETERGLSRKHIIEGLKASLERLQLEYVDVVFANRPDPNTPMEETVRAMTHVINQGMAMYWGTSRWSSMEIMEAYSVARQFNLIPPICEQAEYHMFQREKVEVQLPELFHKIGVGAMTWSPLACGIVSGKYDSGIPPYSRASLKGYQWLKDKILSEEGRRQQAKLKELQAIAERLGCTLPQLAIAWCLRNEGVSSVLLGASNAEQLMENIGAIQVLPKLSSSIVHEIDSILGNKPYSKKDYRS
SMILES,cell count [1],inhibition [1],inhibition of aggregation [2],nuclei count [2],inhibition [3],nuclei count [3],fluorescence slope [4],NADPH fluorescence slope [5],fluorescence slope [6],inhibition [7],inhibition [8]
CN1CCc2nc(SCC(=O)Nc3ccc(F)cc3)c(C#N)cc2C1,646,-14.8% (inactive),-16.9% (inactive),101%,-75.1% (inactive),101%,-0.456 (inactive),0.000133 (inactive),0.00558 (inactive),-24.5% (inactive),-52.9% (inactive)
O=C(CSc1nc2ccccc2c(=O)n1CCC(=O)N1CCCCC1)NCc1ccccc1,495,-7.5% (inactive),1% (inactive),103%,16.9% (inactive),101%,-0.507 (inactive),1.6e-05 (inactive),0.00538 (inactive),17.4% (inactive),24.1% (inactive)
O=C(NCc1ccco1)C1CCN(S(=O)(=O)N2CCC3(CC2)OCCO3)CC1,358,5.3% (inactive),28.1% (inactive),84.3%,18% (inactive),72.6%,-0.317 (inactive),-3.5e-05 (inactive),0.00611 (inactive),0.326% (inactive),6.88% (inactive)
CC(C)CNC(=O)C1C2C=CC(C2)C1C(=O)O (stereo not drawn),456,-2.9% (inactive),-8.2% (inactive),98.4%,-33.7% (inactive),128%,-0.535 (inactive),-4e-05 (inactive),0.00535 (inactive),13.4% (inactive),20.4% (inactive)
Cc1cc(C)c(S(=O)(=O)N(C)CC(N)=O)c(C)c1,320,5.1% (inactive),-7.6% (inactive),103%,-60.9% (inactive),111%,-0.489 (inactive),4.3e-05 (inactive),0.00514 (inactive),-4.02% (inactive),-17.9% (inactive)
CCN(Cc1nc2ccccc2c(=O)[nH]1)Cc1nc2cc(OC)c(OC)cc2c(=O)[nH]1,403,-19.9% (inactive),0% (inactive),113%,-17.4% (inactive),144%,-0.324 (inactive),-3.7e-06 (inactive),0.00825 (inactive),-12.7% (inactive),-12.6% (inactive)
Cc1cccc(-n2ncc3c(NCc4ccccn4)ncnc32)c1,351,-16.8% (inactive),4.2% (inactive),101%,0.4% (inactive),122%,-0.592 (inactive),-4.2e-05 (inactive),0.00598 (inactive),-33.2% (inactive),-129% (inactive)
Cc1cc(NC(=O)Cn2cnc3c(cnn3C(C)(C)C)c2=O)no1,645,1.1% (inactive),-5.1% (inactive),113%,7% (inactive),102%,-0.573 (inactive),-3.1e-05 (inactive),0.00541 (inactive),-18.6% (inactive),-0.822% (inactive)
COc1ccc(N2CCN(C(=O)CSc3ncnc4c3cnn4-c3ccccc3C)CC2)cc1,543,2.1% (inactive),-6.1% (inactive),120%,-60.3% (inactive),159%,-0.506 (inactive),-3.3e-06 (inactive),0.0046 (inactive),10.5% (inactive),15.1% (inactive)
CC(C)C(=O)Nc1cccc(NC(=O)c2cccnc2)c1,311,7.2% (inactive),-20.9% (inactive),95.6%,-167% (inactive),104%,-0.611 (inactive),7.6e-06 (inactive),0.00325 (inactive),-7.88% (inactive),-11.4% (inactive)
COc1ccc(NS(=O)(=O)c2c(C)[nH]c(=O)[nH]c2=O)c(OC)c1,409,3.8% (inactive),7.4% (inactive),103%,-40.5% (inactive),113%,-0.565 (inactive),-2.6e-05 (inactive),0.00529 (inactive),7.23% (inactive),13.8% (inactive)
CC(=O)Nc1ccc(OC(=O)c2cccnc2)cc1,367,0.3% (inactive),-13.8% (inactive),103%,-194% (inactive),112%,-0.318 (inactive),-4.9e-05 (inactive),0.00601 (inactive),-10.8% (inactive),-12.7% (inactive)
CCOC(=O)c1c(C)oc2ccc(OCC(N)=O)cc12,794,-12.1% (inactive),-6.7% (inactive),36.5%,20.4% (inactive),93.5%,-0.483 (inactive),-1.6e-05 (inactive),0.00617 (inactive),5.65% (inactive),6.54% (inactive)
CCNS(=O)(=O)c1ccc(S(=O)(=O)N(Cc2ccccn2)C2CCCCC2)cc1,579,3.8% (inactive),6.6% (inactive),108%,-3.6% (inactive),100%,-0.348 (inactive),-6.9e-05 (inactive),0.00588 (inactive),12.3% (inactive),40.2% (inactive)
COc1cc(=O)[nH]c(SCc2c(F)c(F)c(F)c(F)c2F)n1,546,2.2% (inactive),6.7% (inactive),87.6%,-11.4% (inactive),104%,-0.436 (inactive),-4e-05 (inactive),0.00944 (inactive),-4.06% (inactive),22.3% (inactive)
CCOC(=O)C1CCN(S(=O)(=O)c2cc(Cl)c(C)cc2OC)CC1,441,-9.5% (inactive),-0.9% (inactive),109%,-41% (inactive),116%,-0.587 (inactive),1.4e-05 (inactive),0.00585 (inactive),19.9% (inactive),38.6% (inactive)
CC(=O)Nc1ccc(S(=O)(=O)N(CC(=O)O)Cc2ccccc2)cc1,487,6% (inactive),4.7% (inactive),107%,-167% (inactive),130%,-0.575 (inactive),-4.6e-05 (inactive),0.00557 (inactive),8.06% (inactive),14.2% (inactive)
COc1ccc(N2C(=O)C(Cl)=C(Nc3c(C)n(C)n(-c4ccccc4)c3=O)C2=O)cc1,607,-22.9% (inactive),-20.7% (inactive),95.1%,-23.5% (inactive),102%,-0.449 (inactive),3.3e-05 (inactive),0.00622 (inactive),7.07% (inactive),12.3% (inactive)
O=C(OCC#CCSc1nc2ccccc2o1)c1ccco1,541,6.7% (inactive),-4.7% (inactive),111%,-7.3% (inactive),116%,-0.405 (inactive),1.4e-05 (inactive),0.00568 (inactive),-2.28% (inactive),-8.72% (inactive)
CC(C(=O)Nc1ccccc1-c1ccccc1)N1CCN(C(=O)c2ccco2)CC1 (stereo not drawn),546,-11.2% (inactive),14% (inactive),75%,-63.4% (inactive),97.9%,-0.395 (inactive),1.3e-05 (inactive),0.00807 (inactive),19.8% (inactive),33.6% (inactive)
Clc1ccc(Cl)c(-c2nn3c(COc4ccccc4)nnc3s2)c1,678,-5% (inactive),-9.4% (inactive),104%,-81.1% (inactive),139%,-0.546 (inactive),-2.8e-05 (inactive),0.00451 (inactive),23.3% (inactive),23.2% (inactive)
COc1ccccc1NC(=O)N1CCN(c2cccc(C(F)(F)F)c2)CC1,380,4.7% (inactive),12.5% (inactive),107%,-103% (inactive),118%,-0.27 (inactive),-2.7e-05 (inactive),0.00535 (inactive),-10.2% (inactive),-42% (inactive)
COc1ccc(CN2C(=O)c3ccccc3C2C(=O)NC2CCCC2)c(OC)c1 (stereo not drawn),671,-4.8% (inactive),8.3% (inactive),87.1%,-53.3% (inactive),112%,-0.443 (inactive),-4.9e-05 (inactive),0.00535 (inactive),14.9% (inactive),9.49% (inactive)
Cc1ccc(C)c(N2CCN(C(=O)c3ccc(CS(=O)(=O)c4ccccc4C)o3)CC2)c1,555,-15.1% (inactive),12.7% (inactive),95.8%,-45.9% (inactive),125%,-0.555 (inactive),4.4e-05 (inactive),0.00481 (inactive),11.1% (inactive),45.6% (inactive)
CCOC(=O)c1c(C)c(C(=O)NCC2CCCO2)c(C)n1C (stereo not drawn),267,-2% (inactive),-10.1% (inactive),94.7%,-8% (inactive),74.6%,-0.461 (inactive),-6e-06 (inactive),0.00685 (inactive),14.1% (inactive),20.9% (inactive)
CC(=O)N1CCC2(CC1)CC(=O)c1cc(OCC(=O)NCc3ccc(C)cc3)ccc1O2,314,-4.7% (inactive),2.5% (inactive),78.3%,-5% (inactive),119%,-0.0682 (inactive),-3.2e-06 (inactive),0.00521 (inactive),6.64% (inactive),5.97% (inactive)
Cc1nc2ccc(NC(=O)N3CCSCC3)cc2s1,710,-0.4% (inactive),-7.6% (inactive),111%,-93.4% (inactive),96.5%,-0.535 (inactive),5e-05 (inactive),0.00638 (inactive),-33.4% (inactive),-42.8% (inactive)
CC(C)(C)n1ncc2c(=O)n(CC(=O)c3ccccc3)cnc21,473,-1% (inactive),-4.1% (inactive),126%,22.9% (inactive),105%,-0.534 (inactive),-2.2e-05 (inactive),0.00534 (inactive),-21.3% (inactive),-59.6% (inactive)
